What follows are compounds tested against Signal transducer and activator of transcription 3 (Homo sapiens, UniProt P40763) (assay: Inhibition of STAT3 Y705 phosphorylation in human U266 cells by Western blot analysis).
Procedure, shortened: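 Steady-state phosphorylation: exponentially growing U266 cells (1 × 10⁶ cells at 2 × 10⁵ cells/mL, RPMI1640 + 10% FBS) were treated with compound for 1 h. Cells were lysed in PhosphoSafe reagent with protease inhibitors. Western blot used primary antibodies (1:1000, 2 h) and fluorescent secondaries (1 h) at room temperature. A representative blot from several repeats is shown.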

Signal transducer and activator of transcription 3, sequence (P40763 whole entry): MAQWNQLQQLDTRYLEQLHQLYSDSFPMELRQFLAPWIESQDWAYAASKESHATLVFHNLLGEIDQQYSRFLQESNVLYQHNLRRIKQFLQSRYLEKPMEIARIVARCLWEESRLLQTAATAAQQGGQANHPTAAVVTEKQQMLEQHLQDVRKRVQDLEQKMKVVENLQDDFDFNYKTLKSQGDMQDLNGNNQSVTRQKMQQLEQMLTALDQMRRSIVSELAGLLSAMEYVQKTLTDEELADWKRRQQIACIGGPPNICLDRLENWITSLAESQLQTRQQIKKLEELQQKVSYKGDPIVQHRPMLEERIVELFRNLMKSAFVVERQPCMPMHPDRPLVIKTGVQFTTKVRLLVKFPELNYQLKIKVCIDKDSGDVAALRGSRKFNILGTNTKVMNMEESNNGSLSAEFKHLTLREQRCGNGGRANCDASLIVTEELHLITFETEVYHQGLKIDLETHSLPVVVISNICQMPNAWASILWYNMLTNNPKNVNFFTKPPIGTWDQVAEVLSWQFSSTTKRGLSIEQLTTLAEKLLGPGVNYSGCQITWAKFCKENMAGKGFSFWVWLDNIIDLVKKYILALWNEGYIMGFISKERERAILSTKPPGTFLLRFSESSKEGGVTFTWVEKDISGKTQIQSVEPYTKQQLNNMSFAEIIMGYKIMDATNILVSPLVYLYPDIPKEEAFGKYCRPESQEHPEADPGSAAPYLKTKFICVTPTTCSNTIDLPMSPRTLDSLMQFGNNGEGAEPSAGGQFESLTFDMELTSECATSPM

How did the EC50 turn out when `N#Cc1c(F)c(F)c(-n2cc(C(=O)NCc3ccc(F)cc3)c(=O)c3cc(F)c(F)c(F)c32)c(F)c1F` [1-(4-Cyano-2,3,5,6-tetrafluorophenyl)-6,7,8-trifluoro-N-(4-fluorobenzyl)-4-oxo-1,4-dihydroquinoline-3-carboxamide] was run?
The EC50 was 200 nM.

Which EC50 does the source give for `O=C(O)c1cn(-c2c(F)c(F)c(F)c(F)c2F)c2c(F)c(F)c(F)c(F)c2c1=O` [5,6,7,8-Tetrafluoro-4-oxo-1-(pentafluoro-phenyl)-1,4-dihydroquinoline-3-carboxylic acid] here?
The EC50 was 46000 nM.

For `N#Cc1c(F)c(F)c(-n2cc(C(=O)OCc3ccccc3)c(=O)c3cc(F)c(F)c(F)c32)c(F)c1F` [Benzyl 1-(4-Cyano-2,3,5,6-tetrafluorophenyl)-6,7,8-trifluoro-4-oxo-1,4-dihydroquinoline-3-carboxylate], which EC50 is on record?
Its EC50 is 130 nM.

For `CCOC(=O)c1cn(-c2c(F)c(F)c(C#N)c(F)c2F)c2c(F)c(F)c(F)cc2c1=O` [Ethyl 1-(4-Cyano-2,3,5,6-tetrafluorophenyl)-6,7,8-trifluoro-4-oxo-1,4-dihydroquino-line-3-carboxylate], which EC50 is on record?
Its EC50 is 170 nM.

For `CCOC(=O)c1cn(-c2c(F)c(F)c(F)c(F)c2F)c2c(F)c(F)c(F)c(F)c2c1=O` [Ethyl 5,6,7,8-tetrafluoro-4-oxo-1-(pentafluorophenyl)-1,4-dihydroquinoline-3-carboxylate], which EC50 is on record?
The EC50 was 4600 nM.
